EBNA-1 inhibitor: blocks EBNA-1 binding to DNA; EBNA-1 DNA binding, fluorescence polarization; inhibition, % at 14.8 µM; 0.34% of 300,000 active; AID 1950; in the data active means inhibition above about 28%
FGF22 binding: FGF22 (human) thermal shift binding | recombinant FGF22 thermal shift, SYPRO orange fluorescence; percent of sucrose octasulfate shift, DMSO zero | activity (Tm shift, normalised), % at 9.99 µM | 1.5% of 340,000 active | AID 651658;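 active means mean Tm shift, scaled 0 neutral to 100 positive control, at about 1.3% or above, every replicate too, limit read from the data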
Target sequence (Q9HCT0 whole entry, looked up): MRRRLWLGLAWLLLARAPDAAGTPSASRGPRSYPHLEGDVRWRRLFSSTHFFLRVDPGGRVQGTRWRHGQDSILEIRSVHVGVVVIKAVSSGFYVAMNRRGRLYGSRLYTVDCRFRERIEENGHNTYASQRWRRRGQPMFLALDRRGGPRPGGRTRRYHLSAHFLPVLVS
DNA FID counter-1: displaces DNA intercalator in HCV helicase counter-screen; inhibition, % at 7.9 µM; DNA fluorescent intercalator displacement, fluorescence; 0.17% of 290,000 active;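 further: higher means more ethidium bromide displaced from hairpin DNA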
NS3 helicase inh: inhibitors of Hepatitis C virus NS3 helicase | NS3 helicase DNA unwinding, Cy5 molecular beacon fluorescence | 0.56% of 290,000 active | AID 1800 | inhibition, % at 10.9 µM;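 active means inhibition above the mean of all tested compounds plus 3 SD, set per campaign, cut at about 35% in these data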
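Test system: hepatitis C virus NS3 helicase domain fragment enzyme. Also added: annealed dual-labelled DNA beacon duplex, ATP-started. Timing: 60 min unwinding reaction at 25 °C after ATP addition. Technique: Cy5 fluorescence. Measure: % inhibition of unwinding.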
GRIN3A LBD mod: modulates the human NR3A ligand-binding domain; AID 1259313; Tm shift relative to glycine control, % at 25 µM; 2.5% of 340,000 active; NR3A LBD differential scanning fluorimetry, Tm shift; 0% = protein alone, 100% = glycine-bound protein;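 active means melting temperature shift of at least 10% of the positive control shift, at one fixed dose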
ZTA DNA inh: blocks Epstein-Barr virus ZTA, an EBNA-1 counter-screen | P03206 | 0.15% of 320,000 active | AID 2234 | inhibition, % at 11 µM | ZTA-DNA binding, fluorescence polarization; in the data active means inhibition above about 33%
Target sequence (P03206 whole entry, looked up): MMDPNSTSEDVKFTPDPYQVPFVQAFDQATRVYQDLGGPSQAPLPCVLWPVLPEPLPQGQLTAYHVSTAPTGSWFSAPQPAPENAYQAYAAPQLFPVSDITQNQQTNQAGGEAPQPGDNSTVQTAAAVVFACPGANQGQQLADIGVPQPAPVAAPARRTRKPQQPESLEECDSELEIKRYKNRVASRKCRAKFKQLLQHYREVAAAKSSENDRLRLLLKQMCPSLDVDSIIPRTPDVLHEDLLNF
NS3 helicase cf: HCV NS3 helicase inhibition, confirmation assay | shares compounds with NS3 helicase inh | NS3 helicase DNA unwinding, Cy5 molecular beacon fluorescence | inhibition, % at 10.9 µM | 31% of 1,600 active;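 active means inhibition above the mean of all tested compounds plus 3 SD, cutoff set per campaign, cut at about 36% in these data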
DNA FID counter-2: counter-screen for HCV NS3 helicase inhibitors: DNA intercalator displacement; shares compounds with NS3 helicase inh; DNA fluorescent intercalator displacement, fluorescence; inhibition, % at 7.9 µM; 4% of 1,600 active;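 further: higher means more displacement of ethidium bromide from the DNA hairpin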
FID counter DR: DNA intercalator displacement in dose response | AID 2172 | fluorescent intercalator displacement from DNA, fluorescence | 120 tested, under 10 active | shares compounds with NS3 helicase inh | IC50, µM; call rule not given here
Hits are given with their value; i = inactive; nt = no result given; + = active, no number. Hits are enriched below; roughly 3.6% of the tested compounds scored in any of these assays. Unless noted, no stated cut-off is given here; in the data, active means inhibition above about 37%; inactive means the rest.

SMILES | EBNA-1 inhibitor | FGF22 binding | DNA FID counter-1 | NS3 helicase inh | GRIN3A LBD mod | ZTA DNA inh | NS3 helicase cf | DNA FID counter-2 | others
CN(C)CC(=O)N[C@H]1CC[C@@H](CC(=O)NCc2ccc(Cl)cc2)O[C@@H]1CO | nt | i | nt | nt | nt | nt | nt | nt
C[C@@H]1CN([C@H](C)CO)C(=O)c2cccc(NC(=O)Nc3cccc4ccccc34)c2O[C@@H]1CN(C)C | nt | i | nt | nt | nt | nt | nt | nt
O=C(Nc1cccc(Cl)c1)N1C[C@H]2[C@@H](c3ccccc31)[C@H](CO)N2C(=O)C1CC1 | nt | i | nt | nt | nt | nt | nt | nt
O=C(NN=Cc1ccccc1OC(F)F)c1cccc(S(=O)(=O)N2CCCC2)c1 | nt | i | nt | nt | i | nt | nt | nt
Cc1ccc(N=C2NC(=O)/C(=C\c3ccco3)S2)cc1 | i | nt | i | 39.7 | i | i | i | i
O=C(C[C@@H]1CC[C@@H]2[C@H](COC[C@H](O)CN2Cc2ccc(C(F)(F)F)cc2)O1)NCCc1ccccc1 | nt | i | nt | nt | nt | nt | nt | nt
C[C@@H]1CCCCO[C@H](CN(C)S(=O)(=O)c2ccc(F)cc2)[C@H](C)CN([C@H](C)CO)C(=O)c2cc(NC(=O)Nc3ccc(F)cc3)ccc2O1 | nt | i | nt | nt | nt | nt | nt | nt
O=C(O)c1ccc(-c2ccco2)n1Cc1ccccc1 | i | nt | i | 45.3 | i | i | i | i
COc1ccc(-c2nc3c4c(ncn3n2)-c2ccccc2CC42CCCC2)cc1 | i | i | i | i | i | i | nt | nt
O=C(N/N=C/c1c(O)ccc2ccccc12)c1cccnc1 | i | i | i | 87.4 | i | i | i | i
CC(=O)Oc1cc2cccc(OC(C)=O)c(=O)c2c(OC(C)=O)c1OC(C)=O | i | nt | i | 53.2 | i | i | i | i
COc1cc(NS(=O)(=O)c2ccc(NC(=S)NC(=O)c3sc4ccccc4c3Cl)cc2)nc(OC)n1 | i | nt | i | i | i | i | nt | nt
CN(C)c1ccc(N=Cc2ccco2)cc1 | + | nt | i | 41.1 | i | + | i | i
Cc1c2c(=O)n(-c3nc4ccccc4s3)nc-2cc(O)n1Cc1ccccc1 | nt | nt | i | 48.3 | i | nt | 46.5 | i
C[C@@H]1CN([C@@H](C)CO)C(=O)Cc2cc(NC(=O)NC3CCCCC3)ccc2O[C@H]1CN(C)CC1CC1 | nt | i | nt | nt | nt | nt | nt | nt
CCNc1nc(NCC)nc(N/N=C/c2ccc([N+](=O)[O-])o2)n1 | i | nt | i | i | i | i | nt | nt
CCN(CC)c1ccc(N=Cc2ccccc2[N+](=O)[O-])cc1 | 176.9 | i | i | 41.3 | i | + | i | i
COc1ccc(N=C2NC(=O)/C(=C\C=C\c3ccco3)S2)cc1 | nt | nt | i | 46.3 | i | nt | 36.5 | i | FID counter DR=i
CCC(=O)N(Cc1cc(=O)[nH]c2ccccc12)c1ccccc1OC | i | i | i | i | i | i | nt | nt
Cc1cc2c(c(=O)o1)C(CCC1CCCCC1)C(C#N)=C(N)O2 (configuration not stated) | i | i | i | 39 | i | i | i | i
CCNc1ccccc1CP(=O)(c1ccccc1)c1ccccc1O (configuration not stated) | i | i | i | 63.5 | i | i | i | i
Cc1ccc2c(c1)NC(C(C)(C)C)CO2 (configuration not stated) | i | nt | i | 85 | i | i | i | i
S=C(Nc1ccccc1)Nc1ccc(Cl)cc1Cl | i | nt | i | i | i | i | nt | nt
COCCn1c(=O)[nH]c(=O)c2c1nc(-c1ccc(-c3ccc(Cl)cc3[N+](=O)[O-])o1)n2Cc1ccccc1 | i | i | i | 36.3 | i | i | i | i
CC(C)C1Nc2c(O)cc(Cl)c([N+](=O)[O-])c2C2C=CCC21 (configuration not stated) | nt | i | i | 37 | i | nt | 58 | i
SMILES | EBNA-1 inhibitor | FGF22 binding | DNA FID counter-1 | NS3 helicase inh | GRIN3A LBD mod | ZTA DNA inh | NS3 helicase cf | DNA FID counter-2 | others
CCN(CC)c1ccc(N=Cc2ccc([N+](=O)[O-])o2)cc1 | + | i | i | 57.1 | i | + | i | i
COc1ccc(NC(=O)c2cc(-c3ccco3)nc3ccccc23)cc1S(=O)(=O)N1CCOCC1 | i | i | i | 54.0 | i | i | 73.3 | i
O=[N+]([O-])c1ccc(N2N=C(c3ccco3)CC2c2ccccc2)cc1 (configuration not stated) | i | nt | i | 38 | i | i | i | i
COc1ccc(NC(=O)Nc2cccc3c2O[C@H](CN(C)C(=O)Nc2ccc(OC)cc2)[C@@H](C)CN([C@@H](C)CO)C3=O)cc1 | nt | i | nt | nt | nt | nt | nt | nt
COc1ccc(CCNC(=O)CN(CCc2ccccc2)S(C)(=O)=O)cc1OC | i | i | i | i | i | i | nt | nt
CC=Cc1ccc2n(c1=O)C[C@H]1[C@H](CO)[C@@H](C(=O)NCC(F)(F)F)N(CCC)[C@@H]21 (mixture of isomers) | nt | i | nt | nt | nt | nt | nt | nt
CC(C)C(C(=O)O)N1C(=O)/C(=C/C=C/c2ccco2)SC1=S (configuration not stated) | 42 | nt | i | 44 | i | 99 | 78 | i
COc1cccc(CC(=O)Nc2cc(S(=O)(=O)N3CCOCC3)ccc2N2CCN(C)CC2)c1 | nt | i | nt | nt | i | i | nt | nt
COc1ccc2c3c([nH]c2c1)[C@H](CO)N(Cc1ccc(Cl)cc1)CC31CCN(Cc2ccccc2)CC1 | nt | i | nt | nt | nt | nt | nt | nt
CCOc1ccc(NC(=O)c2cc3cc4ccc(C)cc4nc3o2)cc1 | i | nt | i | 47 | nt | i | i | i
O=C(NN1C(=O)/C(=C/C=C/c2ccco2)SC1=S)c1ccncc1 | 51 | i | i | 40 | i | 74 | 78 | i
CCCNC(=O)C[C@@H]1CC[C@@H]2[C@@H](COc3ccc(NC(=O)Nc4cccc(C)c4)cc3C(=O)N2C)O1 | nt | i | nt | nt | nt | nt | nt | nt
CCOC(=O)CN1C(=O)S/C(=C/c2ccc(OCc3ccc(C(=O)O)cc3)cc2)C1=O | i | i | i | 42 | i | i | i | i
CCOc1ccc(N(CC(=O)NCc2ccccc2Cl)S(=O)(=O)c2c(C)noc2C)cc1 | i | i | i | 40 | i | i | i | i
CO[C@H]1CN(C)C(=O)c2cc(NC(=O)NC3CCCCC3)ccc2OC[C@@H](C)N(CCc2ccccc2)C[C@@H]1C | nt | i | nt | nt | nt | nt | nt | nt
NNS(=O)(=O)c1ccc2c(c1)Cc1cc(S(=O)(=O)NN)ccc1-2 | i | i | i | 39.3 | i | i | i | i
CCOc1cc(/C=C2\SC(=Nc3ccc(CC)cc3)NC2=O)ccc1OCC(=O)O | i | i | i | 46 | nt | i | 69 | i
O=C(CN1CCN(CC(=O)Nc2ccc(Cl)cc2)CC1)Nc1ccc(F)cc1 | i | i | i | i | i | i | nt | nt
CC(=O)C1=C(O)C(=O)N(c2ccc(Br)cc2)C1c1ccc(Cl)cc1 (configuration not stated) | i | i | i | 37 | i | i | 80 | i

Screening results from PubChem.
